The subject of assay [1] is Canis familiaris. In words: Effective dose required to increase the myocardial contractile force (CF) 50% above base line when administered intravenously. The class given is functional. The settings on record: Canis lupus familiaris, Myocardium, iv. The procedure, abridged:
(§1)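 Dopamine standard (10–15 μg/kg/min, 3 min) checked inotropic responsiveness. Compounds dissolved in DMF, diluted to 10% final in saline; stepwise 3–4 increasing doses, each infused over 5 min after prior peak. CF, MAP, HR expressed as % change from predrug control vs cumulative dose.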

Assay [2] deals with phosphodiesterase fraction III (Canis familiaris). Description: Inhibition of cardiac phosphodiesterase-3 isolated from canine heart.
For assay [3], the system named is Canis familiaris. Description: Heart rate (HR) in dog after intravenous dose of 0.470 mg/kg. In kind it is functional, Canis lupus familiaris. The settings on record: dose 0.47 mg/kg. The procedure, abridged:
(§2)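 Anesthetized adult mongrel dogs (sodium pentobarbital 45 mg/kg ip), artificially respired; MAP from cannulated femoral artery, infusion into femoral vein. Dopamine standard (10–15 μg/kg/min, 3 min) checked inotropic responsiveness. Compounds dissolved in DMF, diluted to 10% final in saline; stepwise 3–4 increasing doses, each infused over 5 min after prior peak. CF, MAP, HR expressed as % change from predrug control vs cumulative dose.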

For assay [4], the system named is Canis familiaris. In words: Mean arterial blood pressure (MAP) in dog after intravenous dose of 0.470 mg/kg. The class given is functional, Canis lupus familiaris. The settings on record: dose 0.47 mg/kg. On the set-up: unit: % change from predrug control. In a few lines: as §2
Assay [5] relates to Canis familiaris. In words: Mean arterial blood pressure (MAP) in dog after intravenous dose of 0.075 mg/kg. In kind it is functional, Canis lupus familiaris. The procedure, abridged:
as §1

Assay [6] has as its system Canis familiaris. Description: Heart rate (HR) in dog after intravenous dose of 0.075 mg/kg. The class given is functional, Canis lupus familiaris. The procedure, abridged: as §1
In assay [7] the test system is Canis familiaris. Description: Myocardial contractile force (CF) in dog after intravenous dose of 0.075 mg/kg. The class given is functional, Canis lupus familiaris, Myocardium. In a few lines:
as §1

Assay [8] deals with Canis familiaris. In words: Heart rate in dog following 1.875 mg/kg i.v. administration. In kind it is functional, Canis lupus familiaris. The settings on record: route intravenous. The procedure, abridged: as §2
The subject of assay [9] is Canis familiaris. In words: Intravenous dose required to increase contractile force (inotropic effect) by 50%. In kind it is functional. The settings on record: Canis lupus familiaris. In a few lines: as §2
Assay [10] relates to Canis familiaris. In words: Mean arterial blood pressure in dog following 1.875 mg/kg i.v. administration. The class given is functional, Canis lupus familiaris. The settings on record: route intravenous. The procedure, abridged:
as §2

Assay [11] has as its system Canis familiaris. In words: Myocardial contractile force (CF) in dog after intravenous dose of 1.875 mg/kg. In kind it is functional, Canis lupus familiaris, Myocardium. In a few lines: as §2
For assay [12], the system named is Canis familiaris. Description: Myocardial contractile force (CF) in dog after intravenous dose of 0.470 mg/kg. In kind it is functional, Canis lupus familiaris, Myocardium. The settings on record: dose 0.47 mg/kg. The procedure, abridged: as §2
Assay [13] relates to Canis familiaris. In words: Heart rate (HR) in dog after intravenous dose of 0.100 mg/kg. The class given is functional, Canis lupus familiaris. The settings on record: dose 0.1 mg/kg. In a few lines:
as §2

The subject of assay [14] is Canis familiaris. In words: Myocardial contractile force (CF) in dog after intravenous dose of 0.100 mg/kg. The class given is functional, Canis lupus familiaris, Myocardium. The conditions noted are these: dose 0.1 mg/kg. In a few lines: as §2
In assay [15] the test system is Canis familiaris. In words: Mean arterial blood pressure (MAP) in dog after intravenous dose of 0.100 mg/kg. The class given is functional, Canis lupus familiaris. The conditions noted are these: dose 0.1 mg/kg. In a few lines:
as §2

The species named for assay [16] is Canis familiaris. In words: Inotropic and enzyme inhibition effect on heart rate (HR). The class given is functional, Canis lupus familiaris.
Assay [17] relates to Canis familiaris. In words: Heart rate (HR) in dog after intravenous dose of 0.010 mg/kg. The class given is functional, Canis lupus familiaris. The settings on record: dose 0.075 mg/kg, in the assay text read “0.075 mg/kg” for “0.010 mg/kg”. The procedure, abridged: as §2
Assay [18] concerns Canis familiaris. In words: Mean arterial blood pressure (MAP) in dog after intravenous dose of 0.188 mg/kg. The class given is functional, Canis lupus familiaris. The procedure, abridged: as §2
Assay [19] has as its system Canis familiaris. Description: Myocardial contractile force (CF) in dog after intravenous dose of 0.188 mg/kg. The class given is functional, Canis lupus familiaris, Myocardium. In a few lines: as §2
Assay [20] has as its system Canis familiaris. Description: Heart rate (HR) in dog after intravenous dose of 0.188 mg/kg. The class given is functional, Canis lupus familiaris. In a few lines:
as §2

The subject of assay [21] is Canis familiaris. Description: Percent change in activity 8 hr after peroral administration in conscious dog at 0.30 mg/kg. In kind it is functional, Canis lupus familiaris. The conditions noted are these: dose 0.3 mg/kg; route oral. In a few lines:
(§3)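 Conscious dogs, instrumented earlier with an LV Konigsberg pressure transducer through a left thoracotomy, with ≥1 week recovery and trained to lie quietly. LV dP/dtmax derived as the contractility index; baseline MAP, HR, dP/dtmax taken first. Compound suspended in 0.1% methylcellulose (10 mL) and given by gavage through a gastric tube. Response recorded as % change, also at 8 h.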

Assay [22] is described as follows: Index of contractility was determined as the ratio of % of dP/dtmax in conscious dog after (po) administration of 0.10 mg/kg. In kind it is functional. The settings on record: dose 0.1 mg/kg. The procedure, abridged:
as §3

Assay [23] is described as follows: Index of contractility was determined as the ratio of % of dP/dtmax in conscious dog after (po) administration of a dose of 0.01 mg/kg. The class given is functional. In a few lines:
as §3

Assay [24] in a line: Index of contractility was determined as the ratio of % of dP/dtmax in conscious dog after (po) administration of 0.30 mg/kg. The class given is functional. The conditions noted are these: dose 0.3 mg/kg. The procedure, abridged:
as §3

The subject of assay [25] is Canis familiaris. Description: Percent change in activity 8 hr after peroral administration in conscious dog at 0.10 mg/kg. In kind it is functional, Canis lupus familiaris. The settings on record: dose 0.1 mg/kg; route oral. In a few lines: as §3

Broadly, the ED50 is the midpoint of the dose-response relation. In general, IC50 refers to the point on the concentration scale where inhibition reaches its midpoint. `CC1CC(=O)NN=C1c1ccc2c(c1)N(C)C(=O)C(C)O2` (stereo not given) returned an ED50 with Canis familiaris [1] of 0.068 mg/kg. In assay [2], this molecule displayed an IC50 of 6 µM. The Activity was 36 in the assay on Canis familiaris [3] and -15 with Canis familiaris [4].

On to `CC1CC(=O)NN=C1c1ccc2c(c1)OC(C)(C)C(=O)N2C` (stereo not given), for which the Activity with Canis familiaris [5] was -14; in the assay with Canis familiaris [6], 19; with Canis familiaris [7], 85. The molecule also registered an ED50 in the assay with Canis familiaris [1] of 0.0217 mg/kg. This molecule came in with an IC50 in assay [2] of 6 µM.

Consider `CC1CC(=O)NN=C1c1ccc2c(c1)OC(C)C(=O)N2` (stereo not given), for which the values for the Activity with Canis familiaris [5], in the assay on Canis familiaris [6] and in the assay with Canis familiaris [7] were -17, 23 and 154, respectively. In addition, it took a dose of 0.0054 mg/kg to reach the 50% effect level with Canis familiaris [1] (ED50). In [2], this molecule gave an IC50 of 4 µM.

For `CC1CC(=O)NN=C1c1ccc2c(c1)OC(C)(C)C(=O)N2` (stereo not given), the Activity was -28 with Canis familiaris [5], 16 in the assay on Canis familiaris [6] and 82 in the assay on Canis familiaris [7]. In the assay with Canis familiaris [1], this molecule gave an ED50 of 0.0162 mg/kg. This molecule gave an IC50 in assay [2] of 4 µM.

With `CN1C(=O)C(C)(C)Oc2ccc(C3=NNC(=O)CC3)cc21`, the Activity with Canis familiaris [8] is 8; with Canis familiaris [10], -12; with Canis familiaris [11], 125. The 50% effect level in the assay with Canis familiaris [9] (ED50) was put at a dose of 0.8 mg/kg. For the same molecule, in assay [2], the IC50 came to 36 µM.

Molecule `CC(=O)N1CCOc2ccc(C3=NNC(=O)CC3C)cc21` (stereo not given) displayed an ED50 in the assay with Canis familiaris [1] of 0.056 mg/kg. The molecule further came in with an IC50 in assay [2] of 30 µM. The Activity is reported as 35 in the assay with Canis familiaris [3], -31 in the assay on Canis familiaris [4] and 135 in the assay on Canis familiaris [12].

As to `Cc1[nH]c(=O)c(C#N)cc1-c1ccncc1` [MILRINONE], the Activity in the assay with Canis familiaris [13] is on record as 15; in the assay on Canis familiaris [14], 105; in the assay with Canis familiaris [15] it was -13. It took a dose of 0.022 mg/kg to reach the 50% effect level in the assay on Canis familiaris [1] (ED50).

`CC1CC(=O)NN=C1c1ccc2c(c1)NC(=O)CO2` (stereo not given) showed a 50% effective dose (ED50) in the assay on Canis familiaris [1] of 0.077 mg/kg. In assay [2], this molecule came in with an IC50 of 2 µM. Further, the Activity with Canis familiaris [3] is reported as 26; with Canis familiaris [4] it was -14.

As for `Cc1cc(C2=NNC(=O)CC2)c2c(c1)N(C)C(=O)CO2`, in the assay with Canis familiaris [1], the 50% effective dose (ED50) came to 0.258 mg/kg. The results for the Activity in the assay filed under Canis familiaris [16], with Canis familiaris [4] and with Canis familiaris [12] were 9, 1 and 73, respectively. This molecule registered an IC50 in assay [2] of 26 µM.

In turn, `CC1CC(=O)NN=C1c1ccc2c(c1)N(S(C)(=O)=O)CCO2` (stereo not given) gave an ED50 in the assay with Canis familiaris [1] of 0.148 mg/kg. The molecule also had an IC50 in [2] of 4 µM. For the same molecule, the Activity in the assay with Canis familiaris [3] is 17; with Canis familiaris [4], -1; with Canis familiaris [12], 99.

As for `CC1(C)C(=O)Nc2ccc(C3=NNC(=O)CC3)cc21` [INDOLIDAN], the Activity in the assay with Canis familiaris [5] is -27; with Canis familiaris [7], 110; with Canis familiaris [17], 32. The molecule further yielded an ED50 in the assay with Canis familiaris [1] of 0.0084 mg/kg. In assay [2], the IC50 is 7 µM.

For `O=C1CCC(c2ccc(-n3ccnc3)cc2)=NN1` [IMAZODAN], the Activity in the assay with Canis familiaris [18] was -4; in the assay with Canis familiaris [19], 77; with Canis familiaris [20], 8. Further, the ED50 with Canis familiaris [1] was 0.0822 mg/kg.

In the case of `CN1C(=O)COc2ccc(C3=NNC(=O)CC3)cc21`, in the assay on Canis familiaris [1], the median effective dose (ED50) is 0.279 mg/kg. In addition, in [2], the IC50 is 18 µM. Moreover, the Activity in the assay on Canis familiaris [3] was 13; in the assay with Canis familiaris [4], -4.

As for `CC1CC(=O)NN=C1c1ccc2c(c1)OCC(=O)N2` (stereo not given) [BEMORADAN], the results for the Activity in the assay with Canis familiaris [5], in the assay with Canis familiaris [6] and in the assay on Canis familiaris [7] were -21, 25 and 127, respectively. The Change with Canis familiaris [21] was found to be 65%; in the assay on Canis familiaris [25], 31%. For the same molecule, the ED50 in the assay with Canis familiaris [1] was 0.0054 mg/kg. In addition, the Ratio in assay [22] is 85%; in assay [23], 43%; in assay [24], 130%. In assay [2], this molecule returned an IC50 of 0.3 µM.

Take `CC1CC(=O)NN=C1c1ccc2c(c1)NC(=O)C(C)O2` (stereo not given): in the assay with Canis familiaris [1], it took a dose of 0.07 mg/kg to reach the 50% effect level (ED50). The half-inhibitory concentration (IC50) in assay [2] is 5 µM. The Activity in the assay on Canis familiaris [3] was 18; in the assay on Canis familiaris [4], -10; in the assay with Canis familiaris [12], 157.

`CC1CC(=O)NN=C1c1ccc2c(c1)NCCO2` (stereo not given) showed an ED50 with Canis familiaris [1] of 0.056 mg/kg. Moreover, the IC50 in assay [2] worked out at 6 µM. For the same molecule, the results for the Activity with Canis familiaris [3], with Canis familiaris [4] and with Canis familiaris [12] were 44, -11 and 149, respectively.

Values taken from ChEMBL document CHEMBL1124957, “6-Benzoxazinylpyridazin-3-ones: potent, long-acting positive inotrope and peripheral vasodilator agents” (J Med Chem, 1990).
